# Hits are enriched below; roughly 4.9% of the tested compounds scored in any of these assays.
# STAT1 act = increases IFN-gamma driven STAT1 reporter signal. NIH 3T3 STAT1-luciferase reporter, luminescence; 100% = IFN-gamma alone, no compound. 200,000 tested, 2.6% active. activation (% of control), % at 5.5 µM;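 active means activation above the screen-wide mean activation plus 3 SD, cut at about 130% in these data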;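 further: raw ratio to IFN-gamma control signal so 100% means no change and 0% no light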
# STAT3 act = increases IL-6 driven STAT3 reporter signal; U3A cells, IL-6 STAT3-luciferase reporter, luminescence; 100% = signal with IL-6 EC80 alone; activation (% of control), % at 5.6 µM; 190,000 tested, 0.91% active; AID 871;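 active means activation above the screen-wide mean of compound activation plus 3 SD, cut at about 130% in these data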;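 further: 0% = background luminescence of wells with medium and substrate only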
#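 Material: STAT1-lacking human U3A cells, STAT3 luciferase reporter | Benchmarks: IL-6-only wells as 100% reference | Probe or stimulus: IL-6 (33 ng/mL) | Timing: Compound 1 h, then IL-6 6 h at 37 °C | Detection: Luminescence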
# NF-kB expr up = raises NF-kB expression in human neuronal cells; NF-kB reporter expression; active compounds read high; fold change at 12.5 µM; 190,000 tested, 1.6% active; in the data active means fold change above about 3.3
# STAT1 blocker = STAT1 signaling inhibition; NIH 3T3 STAT1-luciferase reporter, IFN-gamma, luminescence; inhibition, % at 5.5 µM; 200,000 tested, 0.35% active; AID 920;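 active means inhibition above a set limit, the mean inhibition across all tested compounds plus 3 SD, cut at about 34% in these data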;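 further: 0% = IFN-gamma with DMSO and 100% = IFN-gamma with 300 µM nifuroxazide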
# STAT3 inh = inhibitors of IL-6 induced STAT3 signaling | U3A cells, IL-6 STAT3-luciferase reporter, luminescence; host cell line lacks STAT1 | AID 862 | inhibition, % at 5.5 µM | 190,000 tested, 0.89% active;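 active means inhibition above the mean inhibition across all screened compounds plus 3 SD, cut at about 44% in these data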;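 further: 0% = DMSO only wells and 100% = 100 µM nifuroxazide control wells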
# APP 5'UTR act = activates APP 5'UTR luciferase reporter; SH-SY5Y APP 5'UTR luciferase reporter, luminescence; zero percent = DMSO vehicle wells; activation, % at 2 µM; 190,000 tested, 1% active;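 active means activation above a set limit, based on mean plus 3 SD of controls, cut at about 140% in these data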
# * hit, by the source's call.
SMILES,STAT1 act,STAT3 act,NF-kB expr up,STAT1 blocker,STAT3 inh,APP 5'UTR act
CN(CCO)c1c2c(nc3cc(-c4cccc(F)c4)nn13)CCCC2,142*,94,2.1,-45,11,153*
CC(=O)C1=C(C)OC(N)=C(C#N)C1c1cc2cc(C)c(C)cc2nc1Cl (configuration not stated),96,178*,1.1,5,-94,30
Cc1ccccc1SCCNC(=O)CCc1ccccc1,149*,108,1.5,-57,-4,2
CS(=O)(=O)N1CCc2cc(-c3csc(NC(=O)C(c4ccccc4)c4ccccc4)n3)ccc21,110,78,0.63,-11,30,-11
O=C(/C=C/c1ccc(Cl)cc1Cl)c1ccc[nH]1,107,93,2.1,-10,18,52
C/C(O)=C\c1nc2ccccc2oc1=O,96,99,3.6*,5,12,-1
CCN(c1ccccc1)c1ncnc2c1cnn2-c1ccccc1,131*,114,1.3,-34,-7,41
O=C(N/N=C/C=C/c1ccccc1[N+](=O)[O-])c1cccs1,109,94,4.2*,-10,4,9
CCCCCCCC#Cc1ccccc1/C=N/S(=O)c1ccc(C)cc1 (configuration not stated),102,102,0.95,-2,-5,-19
COc1ccc(C(=O)/C=C/Nc2ccc(NC(C)=O)cc2)cc1OC,111,89,0.99,-12,19,-9
CC1(CC(=O)N/N=C/c2cc3c(cc2Br)OCO3)OCCO1,100,108,1.1,0,-4,11
COc1cc(/C=N/NC(N)=S)cc(Br)c1OCc1ccccc1F,129*,103,1.6,-32,0,20
c1ccc(-c2cn3c(n2)-c2ccccc2C3)cc1,115,68,3.9*,-16,36,152*
Cc1cccc(/C(N)=N/OC(=O)N2c3ccccc3Sc3ccccc32)c1,102,86,1.4,-3,27,13
O=C(N/N=C/C=C\c1ccccc1[N+](=O)[O-])c1ccncc1,94,95,0.91,5,10,-6
COc1cc(NC(=O)CCc2ccccc2)nc(OC)n1,106,99,1.4,-10,5,12
COCCNC(=S)N/N=C1\CC(C)CC(C)(C)C1 (configuration not stated),103,103,1.2,-3,4,-1
CCSc1ccc(-c2cccc([N+](=O)[O-])c2)nn1,137*,108,1.1,-45,-5,28
S=C(Nc1ccccn1)Nc1ccccc1Cl,124,102,1.5,-30,3,23
CCCSc1nsc(NC(=O)CCC)n1,131*,79,6.4*,-34,28,194*
Cc1nc2ccc(NC(=O)c3ccccc3)cc2s1,131*,98,2.6,-32,5,82
CC(=O)OCC12COC3c4ccccc4OC(C)(CC1C)C3C2C (configuration not stated),94,97,1.5,5,14,9
CC1(C)C(CSc2nc3ccccc3[nH]2)C1(Cl)Cl (configuration not stated),98,99,1.4,1,5,28
Cc1nonc1CN(C)C(=O)CC1C(=O)NCCN1Cc1ccc(F)c(F)c1 (configuration not stated),104,104,1.2,-7,-2,12
CC(=O)c1c(C)[nH]c(C(=O)NCCc2ccccc2)c1C,149*,96,3.4*,-54,10,131
O=C(CCc1nnc(CCCCc2ccccc2)o1)NCCc1cccnc1,93,103,1.4,6,0,-3
Cc1nnc(NC(=O)c2cccc(F)c2)s1,107,94,1.4,-8,16,-3
Cc1cc(Cl)ccc1OCC(=O)N/N=C1\CCCc2ccccc21,96,92,1.4,5,12,8
Cc1cc(C(=O)CSc2ccc(F)cc2)cc(C)c1OC(=S)N(C)C,120,95,0.4,-21,10,160*
